Active and inactive are the calls of the source. No cut-off for these calls is given here.
How the values were obtained:
[1] = target: T1, NAD(P)H dehydrogenase [quinone] 1 (Homo sapiens, UniProt P15559); test: Binding affinity to NQO1 in human A549 cells at 10 uM incubated for 10 mins in presence of 10 uM DIC by DAPI staining based fluorescence microscopy imaging; type: cell-based
Procedure, shortened: (§1)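 A549 cells were rinsed with serum-free medium. Probe, from a 10 mM DMSO stock diluted in serum-free medium, was applied at 10 or 50 μM for 10 min at 37 °C, then washed off. For the inhibition condition, 10 μM DIC was co-incubated with the probe under the same conditions. Nuclei were stained with DAPI and cells imaged by laser scanning confocal microscopy.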

[2] = target: T1, NAD(P)H dehydrogenase [quinone] 1; test: Binding affinity to NQO1 in human A549 cells at 10 uM incubated for 10 mins by DAPI staining based fluorescence microscopy imaging; type: cell-based; procedure, shortened: as §1
[3] = target: T1, NAD(P)H dehydrogenase [quinone] 1; test: Binding affinity to NQO1 in human A549 cells at 50 uM incubated for 10 mins in presence of 10 uM DIC by DAPI staining based fluorescence microscopy imaging; type: cell-based; procedure, shortened: as §1
[4] = target: T1, NAD(P)H dehydrogenase [quinone] 1; test: Inhibition of recombinant human NQO1 assessed as reduction in oxidation of NADPH to NADP+ using b-lap as substrate and NADPH in presence of 0.14% (w/v) BSA
[5] = target: T1, NAD(P)H dehydrogenase [quinone] 1; test: Binding affinity to NQO1 in human A549 cells at 50 uM incubated for 10 mins by DAPI staining based fluorescence microscopy imaging; type: cell-based; procedure, shortened: as §1
[6] = target: T1, NAD(P)H dehydrogenase [quinone] 1; test: Binding affinity to recombinant human NQO1 by fluorescence polarization competition assay
Procedure, shortened: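 Fluorescence polarization was read at 485 nm excitation and 535 nm emission in HEPES buffer. Free-probe mP was first measured over a range of probe concentrations without protein. For competition, wells held varying probe concentrations with NQO1 added from a 100 nM solution. IC50 was taken from a plot of % inhibition against concentration.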

- Activity [1]: inactive
- Activity [2]: Active
- Activity [3]: inactive
- IC50 [4]: 980 nM
- Activity [5]: Active
- EC50 [6]: 2950 nM
Compound: O=C1OC2(c3ccc(O)cc3Oc3cc(O)ccc32)c2ccc(NC(=S)NCCCCCCOc3ccc(/C=C/C(=O)c4c(O)c5ccccc5oc4=O)cc3)cc21
